A selection: hits, their analogues and other compounds. The true share with any hit is near 2%.
dFosB act = enhances mouse delta FosB homodimer DNA binding; P13346; purified delta FosB, TAMRA-CDK5 oligo fluorescence polarization; percent of positive-control signal above neutral wells; activation, % at 25 µM; 340,000 tested, 0.99% active; AID 493131;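 active = mean activation above about 17%, with every replicate also reaching it, limit read from the data, passing the limit was not always enough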
Target sequence (P13346 whole entry, looked up): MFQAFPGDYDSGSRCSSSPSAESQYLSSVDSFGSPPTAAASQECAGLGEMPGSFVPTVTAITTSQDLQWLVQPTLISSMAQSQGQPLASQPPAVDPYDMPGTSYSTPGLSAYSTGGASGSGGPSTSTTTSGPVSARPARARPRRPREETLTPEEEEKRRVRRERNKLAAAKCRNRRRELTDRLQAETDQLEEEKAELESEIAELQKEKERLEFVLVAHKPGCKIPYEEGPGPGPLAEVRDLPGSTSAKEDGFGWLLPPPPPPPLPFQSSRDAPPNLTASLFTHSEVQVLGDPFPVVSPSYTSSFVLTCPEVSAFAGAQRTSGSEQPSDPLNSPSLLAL
Statin myotox sup = protects C2C12 myotubes from simvastatin toxicity. rescue of ATP level, % at 7.49 µM. ATP luminescence, 48 h; scaled: DMSO 0, geranylgeraniol control 100. 330,000 tested, 0.78% active;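 active = mean ATP rescue above about 67%, or every replicate alone reaching that limit, limit read from the data, passing the limit was not always enough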;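 also: myotubes were challenged with 10 µM simvastatin during compound exposure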
CAL PDZ FP-1 = CAL PDZ (human) peptide binding inhibition. Q9HD26. purified CAL PDZ, TMR-peptide fluorescence polarization, 1 h. inhibition, % at 24.9 µM. 300,000 tested, 0.92% active;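 active = mean inhibition of at least 30% with at least half of replicates also reaching 30%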;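 also: 0% = DMSO neutral control and 100% = excess unlabeled competitor peptide PRC23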
CDK5 p35 inh = CDK5/p35 (human) kinase inhibition; Q00535+Q15078; Recombinant CDK5/p35, ADP-Glo luminescence, 60 min; inhibition, % at 10 µM; 330,000 tested, 0.01% active; AID 488839;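 active = highest replicate inhibition of at least 50% and at least 75% of replicates reaching 50%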;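 also: plate controls were DMSO neutral control for no effect and GW8510 at 10 µM for full effect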
S100A4 MyoIIA = inhibitors of human S100A4 binding to myosin IIA peptide | P26447 | inhibition, % at 10.7 µM | 360,000 tested, 0.14% active | S100A4/TAMRA-MyoIIA peptide fluorescence polarization;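 active = mean inhibition of at least 70% across replicates, with every replicate also reaching that level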
Target sequence (P26447 whole entry, looked up): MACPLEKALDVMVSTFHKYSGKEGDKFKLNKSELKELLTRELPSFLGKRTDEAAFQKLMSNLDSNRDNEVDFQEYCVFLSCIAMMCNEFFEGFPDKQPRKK
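Assay system: human S100A4 monomer with TAMRA-labelled myosin IIA peptide / Buffer or medium: Calcium-containing HEPES buffer, pH 7.2 / Reagent: TAMRA-labelled myosin IIA heavy-chain peptide probe, 5 nM / Compound: one dose per compound / Timing: polarization read 5 min after assay mix addition, stable 5–60 min / Benchmarks: neutral control DMSO, positive control TFP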
CAL PDZ FP-2 = blocks peptide binding to human CAL PDZ domain | 330,000 tested, 0.02% active | purified CAL PDZ, TMR-peptide fluorescence polarization, 1 h | Q9HD26 | inhibition, % at 20 µM;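 active = highest replicate inhibition of at least 40%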;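 also: plate controls were DMSO neutral control wells for no effect and unlabeled competitor peptide control wells for full effect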
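material = purified tagged CAL PDZ domain construct (CerCALP) | compound dosing = 20 µM, one dose | times = 1 h at RT | measured by = fluorescence polarization from S- and P-plane intensities, G-factor corrected | read-out = inhibition from polarization loss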
Active calls of the source: *; . = not tested or not shown; + = active, no number.

SMILES | dFosB act | Statin myotox sup | CAL PDZ FP-1 | CDK5 p35 inh | S100A4 MyoIIA | CAL PDZ FP-2
O=C(Cn1nc(C(=O)O)c2ccccc2c1=O)Nc1ccc(Br)cc1 | 5 | -7 | -1 | -1 | 1 | -2
COc1cccc(C(=O)NC(=S)Nc2ccc3[nH]c(=O)[nH]c3c2)c1 | 3 | -9 | -2 | -1 | -5 | -1
CCCn1c(SCC(=O)c2ccc(OC)c(OC)c2)nc2c1c(=O)n(C)c(=O)n2C | 1 | 130* | -3 | -2 | . | 0
CCCCCn1c(=O)[nH]c2cc(C(=O)N3CCN(c4ccccc4F)CC3)ccc2c1=O | 5 | -14 | -9 | -5 | 1 | 0
Cc1ccc(S(=O)(=O)N(C)C)cc1NC(=O)Nc1ccccc1F | . | 1 | . | . | -1 | .
O=C1CNC[C@H]2[C@@H](c3ccc(C#CC4CCCC4)cc3)[C@@H](CO)N12 | . | . | . | . | 88* | .
Cc1ccc(S(=O)(=O)N2CCN(C(=O)C3Cc4ccccc4CN3C(=O)c3ccco3)CC2)cc1 (stereo unspecified) | -9 | 98* | 2 | -1 | . | -1
CCOC(=O)C1(CCOc2ccccc2)CCN(Cc2nccn2CC)CC1 | -3 | . | 33* | 0 | 2 | 0
O=C(COC(=O)c1ccccc1NC(=O)c1ccco1)Nc1ncc(Cl)cc1Cl | -3 | 94* | . | 0 | . | -2
O=C(NCc1nnc(SCC(=O)N2CCOCC2)o1)c1c(F)cccc1F | -1 | . | -4 | -1 | 3 | -1
COc1cc(/C=N/NC(N)=S)ccc1OCC(=O)Nc1ccc(C)c(C)c1 | -1 | 40 | 1 | 0 | . | 1
O=C(O)c1c[nH]c2ccc(S(=O)(=O)N3CCN(c4ccc(F)cc4)CC3)cc2c1=O | 3 | -19 | 0 | 1 | -2 | 0
Cc1ccc(CN2CCN(Cc3ccccc3)C(CCO)C2)s1 (stereo unspecified) | 0 | . | 3 | 0 | -3 | 0
CC(C)C(=O)Nc1cccc(C(=O)N2CCCCC2C)c1 (stereo unspecified) | -8 | -32 | -2 | -2 | . | -3
CC(=O)c1cccc(NC(=O)COC(=O)c2cccc(N3C(=O)c4ccccc4C3=O)c2)c1 | 1 | . | -2 | 0 | -3 | -3
Cc1cccc(C)c1NC(=S)NCc1ccccc1 | -1 | -8 | -4 | 1 | -2 | -3
C[C@@H]1CN([C@H](C)CO)S(=O)(=O)c2ccc(Br)cc2O[C@H]1CN(C)S(=O)(=O)c1ccc(F)cc1 | . | 22 | . | . | -3 | .
O=C1C(SC(F)(F)C(F)F)=C(C(F)(F)F)OC2C3C=CC(C3)C12 (stereo unspecified) | -7 | 107* | 1 | 2 | . | -2
COc1ccc2c(Cl)c(-c3nnc(SCC(=O)c4ccccc4)n3C)sc2c1 | -1 | 116* | -3 | 0 | . | -1
Nc1nc(NCC2CCCO2)nc(Nc2cccc(F)c2)c1[N+](=O)[O-] (stereo unspecified) | 10 | . | 79* | 2 | 1 | 0
CCN(CC)CCNc1nc2ccccc2n1C | -4 | 5 | 3 | 0 | . | -2
CC1CCCCN1C(=O)c1cccc(NC(=O)c2ccccc2)c1 (stereo unspecified) | -4 | . | 76* | -2 | -14 | -1
Brc1ccc(C2=CC(c3cccs3)n3ncnc3N2)cc1 (stereo unspecified) | -34 | -3 | -1 | 0 | . | -7
COc1cc(OC)cc(C(=O)N[C@H](C(=O)Nc2ccccc2N2CCOCC2)C(C)C)c1 | -5 | 5 | 39* | -1 | . | 0
Cc1nc(NC(=O)c2cccc(-c3cc4ccccc4oc3=O)c2)ccc1Br | 168* | . | . | -1 | . | -2
SMILES | dFosB act | Statin myotox sup | CAL PDZ FP-1 | CDK5 p35 inh | S100A4 MyoIIA | CAL PDZ FP-2
COCc1[nH]nc2c1C(c1ccsc1)C(C#N)=C(N)O2 (stereo unspecified) | -2 | . | 1 | 0 | . | -2
CCOC(=O)c1[nH]c(C)c(C(=O)NCC2CCCO2)c1C (stereo unspecified) | 3 | 75* | 1 | 2 | . | 1
O=C(c1ccc2ncsc2c1)N1CCCCC1 | -4 | . | -2 | -1 | -2 | -1
CCn1c(=O)n(CC)c2cc(S(=O)(=O)Nc3ccccc3C)c(C)cc21 | -12 | -16 | -3 | 1 | -2 | -3
COn1c(SCc2ccc(C)cc2C)nc2ccccc2c1=O | -6 | . | 48* | -2 | . | .
C=CCn1c(=O)c(C(=O)Nc2cccnc2)c(O)c2ccccc21 | -33 | 96* | -4 | 0 | . | -2
CC1Cc2ccccc2N1C(=O)CSc1nnnn1C (stereo unspecified) | -3 | 28 | -5 | -1 | . | -1
C#CCSc1nc(=O)c2cccnc2n1-c1ccc(C)cc1 | -8 | 132* | 3 | 0 | -4 | 0
Cc1ccc(NC(=O)CCNS(=O)(=O)c2ccc3[nH]c(=O)oc3c2)cc1F | -3 | 111* | -1 | -6 | -4 | -2
O=C(Nc1ccccc1)OC1CCC2CC1CCC2OC(=O)Nc1ccccc1 (stereo unspecified) | -6 | . | 32* | 0 | 0 | -1
CCCCc1c(O)nc(SCC(=O)N2CCCCC2)n(-c2ccccc2C)c1=O | 3 | -8 | 54* | 0 | . | -1
Oc1ccc(NC(=S)N=Nc2c(O)[nH]c3ccccc23)cc1 | -2 | 4 | -2 | 0 | -3 | 0
COC(=O)c1ccc2c(=O)n(Cc3ccc(C(=O)NCCCN4CCC(C)CC4)cc3)c(=S)[nH]c2c1 | 1 | . | -7 | 0 | 1 | -3
Cn1cc(C(=O)NS(=O)(=O)Nc2ccc(Br)cn2)c2ccccc21 | 1 | . | -3 | 0 | -2 | -1
N#CCC(=O)Nc1ccc(C(=O)OCC(=O)N(Cc2ccccc2)C2CCS(=O)(=O)C2)cc1 (stereo unspecified) | -10 | . | -2 | 0 | 14 | -3
COc1ccc(C)cc1-n1c(=O)c2ccccc2c2ccccc2c1=O | -8 | . | + | -3 | -1 | -1
Oc1[nH]c2ccccc2c1C=Nc1ccc2c(c1)OCO2 | -15 | 118* | 0 | 3 | . | -1
NS(=O)(=O)c1ccc(CNS(=O)(=O)c2cc(C(=O)O)ccc2Cl)cc1 | -2 | . | 9 | 0 | -3 | 1
COc1cc(NC(=O)c2ccc(F)cc2)c(OC)cc1Cl | 2 | . | -3 | 2 | . | -2

Screening data (PubChem)
